Values joined by “and” are separate entries in the source; they are usually repeats but may differ in a detail not shown here. Identical values can stand only once.
Experiments:
HEK-293T = assay: Multiplex assay against HEK293T; type: toxicity, cell-based; details: human
Outline: (§1)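 Live cells carried four stains from seeding: Hoechst33342, BioTracker Green Microtubule Cytoskeleton Dye, MitoTracker Red and Annexin V Alexa Fluor 680. They were imaged on a CQ1 microscope at 37°C and 5% CO2 after compound addition. Using CellPathfinder machine-learning gating, cells were split into Hoechst high-intensity objects or normal cells, normal cells into healthy, pyknosed or fragmented nuclei, and pyknosed cells into mitotic or apoptotic; tubulin, mitochondrial-mass and membrane-permeability phenotypes are per cents of healthy-nucleus cells.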

U2OS = assay: Multiplex assay against U2OS; type: toxicity, cell-based; details: human; outline: as §1
[1] = 24 h, 10 µM, compound concentration 10 uM
[2] = 48 h, 1 µM, compound concentration 1 uM
[3] = 48 h, 10 µM, compound concentration 10 uM
[4] = 12 h, 1 µM, compound concentration 1 uM
[5] = 12 h, 10 µM, compound concentration 10 uM
[6] = 24 h, 1 µM, compound concentration 1 uM

## NC1=NC(=O)/C(=C2\CCNC(=O)c3[nH]c4ccccc4c32)N1
HEK-293T; [1]
  Population Healthy Nuclei (%): 73.68% and 30.77%
  Population Hoechst High Intensity Objects (%): 0%
  Population Membrane Permeable-Phenotype (%): 0.89% and 6.25%
  Population Mitochondria Different-Phenotype (%): 13.69% and 18.75%
  Population Mitotic Cells (%): 85.09% and 84%
  Population Normal (%): 100%
  Population Pyknosed Nuclei (%): 25% and 64.1%
  Population Tubulin-Different-Phenotype (%): 10.42% and 4.17%
  Total Cell Count: 456 and 156
HEK-293T; [2]
  Population Apoptotic (%): 9.77% and 15.52%
  Population Fragmented Nuclei (%): 3.77% and 1.5%
  Population Healthy Nuclei (%): 86.2% and 69.5%
  Population Hoechst High Intensity Objects (%): 0.08% and 0%
  Population Membrane Permeable-Phenotype (%): 3.85% and 3.6%
  Population Mitochondria Different-Phenotype (%): 10.94% and 10.79%
  Population Mitotic Cells (%): 90.23% and 84.48%
  Population Normal (%): 99.92% and 100%
  Population Pyknosed Nuclei (%): 10.03% and 29%
HEK-293T; [3]
  Population Apoptotic (%): 6.19% and 12.05%
  Population Fragmented Nuclei (%): 2.47% and 2.35%
  Population Healthy Nuclei (%): 85.57% and 58.69%
  Population Hoechst High Intensity Objects (%): 0.25% and 0.93%
  Population Membrane Permeable-Phenotype (%): 2.16% and 0.8%
  Population Mitochondria Different-Phenotype (%): 22.48% and 16.8%
  Population Mitotic Cells (%): 93.81% and 87.95%
  Population Normal (%): 99.75% and 99.07%
U2OS; [4]
  Population Apoptotic (%): 44.68% and 29.17%
  Population Fragmented Nuclei (%): 0.45% and 1.59%
  Population Healthy Nuclei (%): 89.06% and 85.71%
  Population Hoechst High Intensity Objects (%): 0%
  Population Membrane Permeable-Phenotype (%): 1.75% and 0.62%
  Population Mitochondria Different-Phenotype (%): 0% and 9.26%
  Population Mitotic Cells (%): 55.32% and 70.83%
  Population Normal (%): 100%
  Population Pyknosed Nuclei (%): 10.49% and 12.7%
  Population Tubulin-Different-Phenotype (%): 1.25% and 0%
  Total Cell Count: 448 and 189
U2OS; [5]
  Population Apoptotic (%): 37.14% and 30.43%
  Population Fragmented Nuclei (%): 3.07% and 2.13%
  Population Healthy Nuclei (%): 84.98% and 85.64%
  Population Hoechst High Intensity Objects (%): 0%
  Population Membrane Permeable-Phenotype (%): 1.2% and 1.86%
  Population Mitochondria Different-Phenotype (%): 0% and 5.59%
  Population Mitotic Cells (%): 62.86% and 69.57%
  Population Normal (%): 100%
  Population Pyknosed Nuclei (%): 11.95% and 12.23%
  Population Tubulin-Different-Phenotype (%): 2.01% and 0%
  Total Cell Count: 293 and 188
U2OS; [6]
  Population Apoptotic (%): 52.94% and 37.04%
  Population Fragmented Nuclei (%): 2.55% and 1.59%
  Population Healthy Nuclei (%): 89.31% and 87.7%
  Population Hoechst High Intensity Objects (%): 0%
  Population Membrane Permeable-Phenotype (%): 0.54% and 0.9%
  Population Mitochondria Different-Phenotype (%): 0.36% and 4.07%
  Population Mitotic Cells (%): 47.06% and 62.96%
  Population Normal (%): 100%
  Population Pyknosed Nuclei (%): 8.13% and 10.71%
  Population Tubulin-Different-Phenotype (%): 0.54% and 0%
  Total Cell Count: 627 and 252
U2OS; [1]
  Population Apoptotic (%): 43.59% and 37.5%
  Population Fragmented Nuclei (%): 2.31% and 2.43%
  Population Healthy Nuclei (%): 87.69% and 84.62%
  Population Hoechst High Intensity Objects (%): 0%
  Population Membrane Permeable-Phenotype (%): 0.88% and 1.91%
  Population Mitochondria Different-Phenotype (%): 0.29% and 5.26%
  Population Mitotic Cells (%): 56.41% and 62.5%
  Population Normal (%): 100%
  Population Pyknosed Nuclei (%): 10% and 12.96%
  Population Tubulin-Different-Phenotype (%): 0.58% and 0%
  Total Cell Count: 390 and 247
U2OS; [2]
  Population Apoptotic (%): 41.94% and 47.37%
  Population Fragmented Nuclei (%): 4.36% and 0.45%
  Population Healthy Nuclei (%): 87.84% and 91.01%
  Population Hoechst High Intensity Objects (%): 0%
  Population Membrane Permeable-Phenotype (%): 0.76% and 1.73%
  Population Mitochondria Different-Phenotype (%): 0.1% and 2.22%
  Population Mitotic Cells (%): 58.06% and 52.63%
  Population Normal (%): 100%
  Population Pyknosed Nuclei (%): 7.8% and 8.54%
  Population Tubulin-Different-Phenotype (%): 0.86% and 0.99%
  Total Cell Count: 1192 and 445
U2OS; [3]
  Population Apoptotic (%): 40.28% and 50%
  Population Fragmented Nuclei (%): 3.29% and 1.05%
  Population Healthy Nuclei (%): 87.22% and 88.98%
  Population Hoechst High Intensity Objects (%): 0%
  Population Membrane Permeable-Phenotype (%): 0.6% and 0.29%
  Population Mitochondria Different-Phenotype (%): 0% and 4.72%
  Population Mitotic Cells (%): 59.72% and 50%
  Population Normal (%): 100%
  Population Pyknosed Nuclei (%): 9.49% and 9.97%
  Population Tubulin-Different-Phenotype (%): 0.15% and 0.29%
  Total Cell Count: 759 and 381

— ChEMBL document CHEMBL5724801, “EUbOPEN Chemogenomics Library - Multiplex” (2024)
